Measurements: ChEMBL document CHEMBL1138485, “Discovery of inducible nitric oxide synthase (iNOS) inhibitor development candidate KD7332, part 1: Identification of a novel, potent, and selective series of quinolinone iNOS dimerization inhibitors that are orally active in rodent pain models” (J Med Chem, 2009)

Columns and labels:
[1] = Drug level in LPS-challenged BALB/c mouse plasma at 30 mg/kg, po after 6 hrs; format: ADME, organism-based; design: dose 30 mg/kg, route oral
In short: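 Male Balb/c mice were dosed by oral gavage (90% PEG/5% Tween 80/5% PVP + 90% CMC (0.5% w/v)) at t = 0 h, 30 mg/kg for single-dose lines. LPS 10 mg/kg ip in 0.9% NaCl followed immediately. At 6 h, EDTA plasma was taken for nitrate and drug levels. Nitrate reduction is relative to vehicle; ED50 came from full oral dose-response.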

[2] = molecular target: Cytochrome P450 3A4 (Homo sapiens, UniProt P08684); assay: Inhibition of CYP3A4; format: ADME
[3] = molecular target: Cytochrome P450 2C19 (Homo sapiens, UniProt P33261); assay: Inhibition of CYP2C19; format: ADME
[4] = molecular target: T1, Nitric oxide synthase 3 (Homo sapiens, UniProt P29474); assay: Inhibition of human eNOS expressed in HEK293 cells assessed as NO production by transient transfection assay; format: cell-based
T1 sequence (P29474 whole entry): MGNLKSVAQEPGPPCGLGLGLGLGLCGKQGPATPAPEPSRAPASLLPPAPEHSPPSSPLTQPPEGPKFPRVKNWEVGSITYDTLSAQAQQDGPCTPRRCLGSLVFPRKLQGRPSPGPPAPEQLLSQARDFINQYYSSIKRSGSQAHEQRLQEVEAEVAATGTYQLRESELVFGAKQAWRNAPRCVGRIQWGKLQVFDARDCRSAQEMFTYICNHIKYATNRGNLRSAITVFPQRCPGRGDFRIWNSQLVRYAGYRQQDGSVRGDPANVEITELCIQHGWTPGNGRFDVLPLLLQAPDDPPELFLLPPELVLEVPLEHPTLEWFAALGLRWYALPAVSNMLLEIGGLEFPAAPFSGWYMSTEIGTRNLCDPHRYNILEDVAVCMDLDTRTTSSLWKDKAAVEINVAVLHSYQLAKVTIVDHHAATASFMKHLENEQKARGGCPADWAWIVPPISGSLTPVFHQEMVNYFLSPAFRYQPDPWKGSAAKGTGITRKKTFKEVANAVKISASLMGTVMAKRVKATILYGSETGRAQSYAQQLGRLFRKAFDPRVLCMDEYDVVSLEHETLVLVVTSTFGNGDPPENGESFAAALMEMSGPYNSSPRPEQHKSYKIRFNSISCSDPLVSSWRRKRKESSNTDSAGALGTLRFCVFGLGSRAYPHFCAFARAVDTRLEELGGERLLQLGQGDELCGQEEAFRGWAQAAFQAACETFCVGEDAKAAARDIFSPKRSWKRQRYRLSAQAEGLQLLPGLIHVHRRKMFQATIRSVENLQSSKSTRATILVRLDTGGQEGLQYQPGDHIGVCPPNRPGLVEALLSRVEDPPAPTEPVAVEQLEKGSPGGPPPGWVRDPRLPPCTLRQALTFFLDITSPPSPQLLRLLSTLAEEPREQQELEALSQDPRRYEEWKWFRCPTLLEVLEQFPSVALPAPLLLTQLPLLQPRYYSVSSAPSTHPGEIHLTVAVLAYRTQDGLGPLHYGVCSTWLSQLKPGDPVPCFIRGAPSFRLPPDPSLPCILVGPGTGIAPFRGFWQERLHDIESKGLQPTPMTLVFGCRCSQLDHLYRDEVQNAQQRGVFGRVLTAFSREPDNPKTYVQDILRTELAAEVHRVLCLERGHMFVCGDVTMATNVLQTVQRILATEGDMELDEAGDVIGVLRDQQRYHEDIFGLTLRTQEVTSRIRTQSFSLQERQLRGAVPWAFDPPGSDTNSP
In short: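 HEK293 cells grown to ~70% confluence in DMEM/10% FBS with pen/strep, transfected with 15 µg human eNOS plasmid plus Fugene 6 (3:1 µL:µg), 4 h at 37 °C, 10% CO2. Cells replated at 5 × 10⁵/mL, compound added at once, 24 h incubation, then A23187 (83 nM final). After 18 h, NO read by DAN fluorescence.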

[5] = molecular target: T2, Nitric oxide synthase, inducible (Mus musculus, UniProt P29477); assay: Inhibition of mouse iNOS expressed in HEK293 cells assessed as NO production in by transient transfection assay; format: cell-based
T2 sequence (P29477 whole entry): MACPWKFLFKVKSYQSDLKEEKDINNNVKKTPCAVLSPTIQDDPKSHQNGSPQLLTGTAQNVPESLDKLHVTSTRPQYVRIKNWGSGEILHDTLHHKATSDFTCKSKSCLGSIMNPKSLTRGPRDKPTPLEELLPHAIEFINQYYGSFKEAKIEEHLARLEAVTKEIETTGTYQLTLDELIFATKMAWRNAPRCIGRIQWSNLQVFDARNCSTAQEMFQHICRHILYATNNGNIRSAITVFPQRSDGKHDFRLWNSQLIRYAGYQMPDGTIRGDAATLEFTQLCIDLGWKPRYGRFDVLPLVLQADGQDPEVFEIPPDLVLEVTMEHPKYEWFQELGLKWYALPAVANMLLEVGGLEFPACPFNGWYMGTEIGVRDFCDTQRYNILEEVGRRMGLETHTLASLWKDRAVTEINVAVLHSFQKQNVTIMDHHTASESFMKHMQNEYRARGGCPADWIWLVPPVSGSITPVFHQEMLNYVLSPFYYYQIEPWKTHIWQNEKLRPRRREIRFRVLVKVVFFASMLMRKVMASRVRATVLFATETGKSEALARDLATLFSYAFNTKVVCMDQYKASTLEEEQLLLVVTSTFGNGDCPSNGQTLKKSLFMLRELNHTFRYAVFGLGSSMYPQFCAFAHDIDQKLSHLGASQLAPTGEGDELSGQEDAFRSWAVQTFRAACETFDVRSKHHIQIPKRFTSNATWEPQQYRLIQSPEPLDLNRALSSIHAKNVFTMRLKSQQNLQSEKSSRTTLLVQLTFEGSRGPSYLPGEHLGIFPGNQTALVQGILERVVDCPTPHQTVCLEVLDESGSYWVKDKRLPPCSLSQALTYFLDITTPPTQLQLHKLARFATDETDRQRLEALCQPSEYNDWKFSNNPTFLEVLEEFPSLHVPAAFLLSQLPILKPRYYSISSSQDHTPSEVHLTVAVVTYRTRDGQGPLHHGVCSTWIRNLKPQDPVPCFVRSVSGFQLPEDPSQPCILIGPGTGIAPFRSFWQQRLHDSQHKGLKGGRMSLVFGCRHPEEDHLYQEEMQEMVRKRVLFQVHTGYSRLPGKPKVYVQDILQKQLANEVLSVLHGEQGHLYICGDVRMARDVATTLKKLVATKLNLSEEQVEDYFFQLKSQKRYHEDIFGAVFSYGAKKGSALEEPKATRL
In short: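 HEK293 cells grown to ~70% confluence in DMEM/10% FBS with pen/strep. Cells transiently transfected with 10 µg human or murine iNOS plasmid (Fugene 6), 4 h at 37 °C, 10% CO2. Trypsinized, plated at 5 × 10⁵ cells/mL and dosed at once; 1400W 100 µM final as positive control. After 18 h, NO read as DAN fluorescence (10 µg/mL, 20 min RT, then NaOH). EC50 from 3 runs, 10-point curves, n = 8/point.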

Sequence of Cytochrome P450 3A4 (P08684 whole entry): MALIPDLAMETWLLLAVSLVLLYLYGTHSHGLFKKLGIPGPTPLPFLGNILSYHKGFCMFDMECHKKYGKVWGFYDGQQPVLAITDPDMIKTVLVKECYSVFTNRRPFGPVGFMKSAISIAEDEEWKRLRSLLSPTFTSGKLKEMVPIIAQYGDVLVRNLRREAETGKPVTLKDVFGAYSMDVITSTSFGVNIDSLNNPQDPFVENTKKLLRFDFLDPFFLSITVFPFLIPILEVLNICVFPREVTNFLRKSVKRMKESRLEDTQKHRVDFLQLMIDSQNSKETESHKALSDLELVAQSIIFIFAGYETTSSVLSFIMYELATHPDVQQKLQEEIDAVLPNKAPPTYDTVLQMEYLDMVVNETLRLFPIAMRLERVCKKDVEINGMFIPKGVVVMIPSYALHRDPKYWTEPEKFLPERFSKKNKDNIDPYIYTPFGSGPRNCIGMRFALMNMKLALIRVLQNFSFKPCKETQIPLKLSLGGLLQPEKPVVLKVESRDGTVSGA
Sequence of Cytochrome P450 2C19 (P33261 whole entry): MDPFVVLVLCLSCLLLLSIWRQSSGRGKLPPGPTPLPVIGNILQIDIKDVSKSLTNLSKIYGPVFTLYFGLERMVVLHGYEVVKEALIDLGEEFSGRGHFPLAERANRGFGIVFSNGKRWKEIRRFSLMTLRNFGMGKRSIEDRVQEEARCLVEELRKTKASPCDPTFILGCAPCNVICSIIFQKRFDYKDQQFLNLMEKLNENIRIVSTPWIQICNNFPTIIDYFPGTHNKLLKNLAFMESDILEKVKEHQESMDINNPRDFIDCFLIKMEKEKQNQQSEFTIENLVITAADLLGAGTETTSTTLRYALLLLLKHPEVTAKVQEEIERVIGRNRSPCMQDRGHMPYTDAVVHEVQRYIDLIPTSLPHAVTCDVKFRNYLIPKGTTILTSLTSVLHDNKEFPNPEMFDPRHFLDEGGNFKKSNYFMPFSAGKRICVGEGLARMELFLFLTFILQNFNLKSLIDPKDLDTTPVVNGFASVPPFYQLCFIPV

SMILES	concentration at 6 h [1] [ng/mL]	EC50 [2] [µM]	EC50 [3] [µM]	EC50 [4] [µM]	EC50 [5] [nM]
Cc1ncsc1C(=O)N(Cc1cc(=O)[nH]c2c(F)cccc12)c1cccc(Cl)c1	77	7	13	26	120
Cc1ncsc1C(=O)N(Cc1cc(=O)[nH]c2c(F)c(F)ccc12)c1cccc(Cl)c1	8	4.9	19	3	32
CC(C)C(=O)N(Cc1cc(=O)[nH]c2c(F)cccc12)c1cccc(Cl)c1	21	7.6	42	> 100	2700
Cc1ncsc1C(=O)N(Cc1c[n+]([O-])cc2c(F)c(F)ccc12)c1cccc(Cl)c1	20	1.8	93	34	74
CC1=C(C(=O)N(Cc2cc(=O)[nH]c3c(F)c(F)ccc23)c2cccc(Cl)c2)CNCC1	63	3.4	30	2.5	57
Cn1cncc1C(=O)N(Cc1cc(=O)[nH]c2c(F)c(F)ccc12)c1cccc(Cl)c1	18	1.4	11	0.42	14
